Source: ChEMBL document CHEMBL1132584, “5-Alkyl-2-(alkylthio)-6-(2,6-dihalophenylmethyl)-3, 4-dihydropyrimidin-4(3H)-ones: novel potent and selective dihydro-alkoxy-benzyl-oxopyrimidine derivatives” (J Med Chem, 1999)

What was measured:
[1] = tested on: MT4; test: Concentration required to achieve 50% protection of MT-4 cells from HIV-1-induced cytopathogenicity.; format: functional, cell-based; conditions: Homo sapiens
In short: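 MT-4 cells (1×10^4/well) exposed to test compound dilutions (DMSO stock 200 mM, diluted in medium), then infected with HIV-1 IIIB at 100 CCID50/well; 4-day incubation at 37 °C; viable cells counted by MTT; EC50 is the dose giving 50% protection from virus-induced cytopathicity; means of at least two separate experiments.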

[2] = tested on: MT4; test: Cytotoxicity against mock-infected MT-4 cells.; format: functional; conditions: Homo sapiens
In short: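 Mock-infected MT-4 cells (1×10^4/well) incubated 4 days at 37 °C alongside the antiviral assay with serial compound dilutions (from 200 mM DMSO stock); viability read by MTT; CC50 is the dose lowering viability of mock-infected cells by 50%; means of at least two separate experiments.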

[3] = molecular target: Human immunodeficiency virus type 1 reverse transcriptase (Human immunodeficiency virus 1, UniProt Q72547); test: Concentration required to inhibit the HIV-1 reverse transcriptase activity by 50%.
In short: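 Purified recombinant HIV-1 RT, RNA-dependent polymerase activity. Substrate: [³H]dGTP, […] (1 Ci/mmol). Reaction 30 min at 37 °C, then acid-insoluble radioactivity counted on glass-fibre filters.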

[4] = tested on: MT4; test: Selectivity index measured as the ratio of CC50 / EC50.; format: functional
In short: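 Selectivity index: CC50 in mock-infected MT-4 cells divided by EC50 against HIV-1 IIIB cytopathicity in MT-4 cells, both from MTT read-out after 4-day culture.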

| Compound | EC50 [1] | CC50 [2] | IC50 [3] | Selectivity index [4] |
| --- | --- | --- | --- | --- |
| Oc1cc(Cc2c(Cl)cccc2Cl)nc(SC2CCCCC2)n1 | 0.6 µM | > 200 µM | 0.4 µM | >333 SI |
| CSc1nc(O)cc(Cc2c(F)cccc2F)n1 | 0.81 µM | > 200 µM | 0.8 µM | >247 SI |
| CCOCn1c(Cc2ccccc2)c(C(C)C)c(=O)[nH]c1=O [EMIVIRINE] | 0.03 µM | 200 µM | 0.04 µM | 6666 SI |
| CCC(C)Sc1nc(O)c(C)c(Cc2ccc(Cl)cc2)n1 (stereo not drawn) | 9.5 µM | > 200 µM | 8.5 µM | >20 SI |
| Cc1c(O)nc(SCC(C)C)nc1Cc1c(Cl)cccc1Cl | 1.2 µM | > 200 µM | 1.1 µM | >166 SI |
| CCC(C)Sc1nc(O)cc(Cc2c(Cl)cccc2Cl)n1 (stereo not drawn) | 0.14 µM | > 200 µM | 0.1 µM | >1428 SI |
| CCC(C)Sc1nc(O)cc(Cc2ccc(F)cc2)n1 (stereo not drawn) | 8.7 µM | > 200 µM | 7.4 µM | 23 SI |
| CSc1nc(O)cc(Cc2c(Cl)cccc2Cl)n1 | 3.2 µM | > 200 µM | 3 µM | >62 SI |
| Cc1c(O)nc(SC(C)C)nc1Cc1c(Cl)cccc1Cl | 1.3 µM | > 200 µM | 1.15 µM | >154 SI |
| CCC(C)Sc1nc(O)c(C)c(Cc2cccc([N+](=O)[O-])c2)n1 (stereo not drawn) | 0.35 µM | > 200 µM | 0.4 µM | >571 SI |
| Cc1c(O)nc(SC2CCCC2)nc1Cc1ccccc1 | – | > 200 µM | 0.5 µM | >333 SI |
| CCC(C)Sc1nc(O)c(C)c(Cc2ccc([N+](=O)[O-])cc2)n1 (stereo not drawn) | 2 µM | > 200 µM | 1.8 µM | >100 SI |
| CCC(C)Sc1nc(O)cc(Cc2ccccc2F)n1 (stereo not drawn) | 0.26 µM | 200 µM | 0.3 µM | 769 SI |
| Cc1c(O)nc(SC2CCCCC2)nc1Cc1c(Cl)cccc1Cl | 22 µM | > 200 µM | 4.9 µM | >9 SI |
| CC(C)CSc1nc(O)cc(Cc2c(F)cccc2F)n1 | 0.14 µM | 182 µM | 0.2 µM | 1300 SI |
| CCCCSc1nc(O)cc(Cc2c(F)cccc2F)n1 | 0.18 µM | 162 µM | 0.2 µM | 900 SI |
| CCC(C)Sc1nc(O)c(C)c(Cc2c(Cl)cccc2Cl)n1 (stereo not drawn) | 0.05 µM | > 200 µM | 0.06 µM | >4000 SI |
| Oc1cc(Cc2c(Cl)cccc2Cl)nc(SC2CCCC2)n1 | 0.4 µM | > 200 µM | 0.4 µM | >500 SI |
| CCCCSc1nc(O)c(C)c(Cc2c(F)cccc2F)n1 | 0.08 µM | > 200 µM | 0.09 µM | >2500 SI |
| CCC(C)Sc1nc(O)cc(Cc2cccc(F)c2)n1 (stereo not drawn) | 0.7 µM | > 200 µM | 0.6 µM | >286 SI |
| CSc1nc(O)c(C)c(Cc2c(Cl)cccc2Cl)n1 | 38 µM | > 200 µM | – | 5.2 SI |
| CCC(C)Sc1nc(O)c(C)c(Cc2cccc(F)c2)n1 (stereo not drawn) | 1.2 µM | > 200 µM | 1.5 µM | >166 SI |
| Cc1c(O)nc(SCC(C)C)nc1Cc1c(F)cccc1F | 0.1 µM | 164 µM | 0.09 µM | 1640 SI |
| O=c1cc(Cc2c(F)cccc2F)nc(SC2CCCC2)[nH]1 | 0.08 µM | > 200 µM | 0.08 µM | >2500 SI |
| Cc1c(O)nc(SC2CCCC2)nc1Cc1c(Cl)cccc1Cl | 1.8 µM | > 200 µM | 1.7 µM | >111 SI |
| CC(C)CSc1nc(O)cc(Cc2c(Cl)cccc2Cl)n1 | 0.45 µM | > 200 µM | 0.6 µM | >444 SI |

| Compound | EC50 [1] | CC50 [2] | IC50 [3] | Selectivity index [4] |
| --- | --- | --- | --- | --- |
| CCC(C)Sc1nc(O)cc(Cc2ccc([N+](=O)[O-])cc2)n1 (stereo not drawn) | 1.5 µM | 151 µM | 1.2 µM | 101 SI |
| CCC(C)Sc1nc(O)c(C)c(Cc2c(F)cccc2F)n1 (stereo not drawn) | 0.05 µM | > 200 µM | 0.05 µM | >4000 SI |
| CCC(C)Sc1nc(O)cc(Cc2ccccc2[N+](=O)[O-])n1 (stereo not drawn) | 0.25 µM | > 200 µM | 0.3 µM | >800 SI |
| CCC(C)Sc1nc(O)c(C)c(Cc2cccc(Cl)c2)n1 (stereo not drawn) | 0.96 µM | > 200 µM | 0.9 µM | >208 SI |
| CCC(C)Sc1nc(O)c(C)c(Cc2ccccc2Cl)n1 (stereo not drawn) | 0.27 µM | > 200 µM | 0.4 µM | >741 SI |
| CCC(C)Sc1nc(O)cc(Cc2ccccc2)n1 (stereo not drawn) | – | – | 1 µM | 125 SI |
| CCCCSc1nc(O)cc(Cc2c(Cl)cccc2Cl)n1 | 0.44 µM | > 200 µM | 0.5 µM | >454 SI |
| CCC(C)Sc1nc(O)cc(Cc2ccc(Cl)cc2)n1 (stereo not drawn) | 5 µM | 120 µM | 4.8 µM | 24 SI |
| CCC(C)Sc1nc(O)cc(Cc2cccc([N+](=O)[O-])c2)n1 (stereo not drawn) | 0.4 µM | 157 µM | 0.3 µM | 392 SI |
| CCC(C)Sc1nc(O)c(C)c(Cc2ccccc2)n1 (stereo not drawn) | – | – | 0.5 µM | 140 SI |
| Cc1c(Cc2c(F)cccc2F)nc(SC(C)C)[nH]c1=O | 0.05 µM | > 200 µM | 0.05 µM | >4000 SI |
| Oc1cc(Cc2c(F)cccc2F)nc(SC2CCCCC2)n1 | 0.08 µM | > 200 µM | 0.09 µM | >2500 SI |
| CCC(C)Sc1nc(O)cc(Cc2c(F)cccc2F)n1 (stereo not drawn) | 0.04 µM | > 200 µM | 0.05 µM | >5000 SI |
| CSc1nc(O)c(C)c(Cc2c(F)cccc2F)n1 | 0.19 µM | 200 µM | 0.2 µM | 1053 SI |
| CCC(C)Sc1nc(O)c(C)c(Cc2ccc(F)cc2)n1 (stereo not drawn) | 11 µM | 105 µM | 13 µM | 9.5 SI |
| Cc1ccnc2c1NC(=O)c1cccnc1N2C1CC1 [NEVIRAPINE] | – | > 200 µM | – | – |
| CCCCSc1nc(O)c(C)c(Cc2c(Cl)cccc2Cl)n1 | 1.1 µM | > 200 µM | 1.15 µM | >171 SI |
| Cc1c(Cc2c(F)cccc2F)nc(SC2CCCC2)[nH]c1=O | 0.08 µM | > 200 µM | 0.08 µM | >2500 SI |
| Cc1c(O)nc(SC2CCCCC2)nc1Cc1c(F)cccc1F | 0.09 µM | > 200 µM | 0.07 µM | >2222 SI |
| CC(C)Sc1nc(O)cc(Cc2c(Cl)cccc2Cl)n1 | 1.9 µM | > 200 µM | 1.5 µM | >105 SI |
| CC(C)Sc1nc(Cc2c(F)cccc2F)cc(=O)[nH]1 | 0.05 µM | > 200 µM | 0.05 µM | >4000 SI |
| Oc1cc(Cc2ccccc2)nc(SC2CCCC2)n1 | – | – | 1.6 µM | 86 SI |
| CCC(C)Sc1nc(O)c(C)c(Cc2ccccc2F)n1 (stereo not drawn) | 0.41 µM | 140 µM | 0.41 µM | 341 SI |
| CCC(C)Sc1nc(O)cc(Cc2ccccc2Cl)n1 (stereo not drawn) | 1 µM | 200 µM | 1.6 µM | 200 SI |
| CCC(C)Sc1nc(O)cc(Cc2cccc(Cl)c2)n1 (stereo not drawn) | 2 µM | 116 µM | 1.9 µM | 58 SI |
